Source: ChEMBL document CHEMBL3232712, “Antineoplastic agents. 595. Structural modifications of betulin and the X-ray crystal structure of an unusual betulin amine dimer” (2014)
Values after ≈ are worked out from the molar mass of the structure shown.

Legend:
Type in all cases: functional
MCF7 = experiment: Cytotoxicity against human MCF7 cells after 48 hrs by SRB assay; details: MCF7, 48 h
In short: (§1)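 Human tumour lines in RPMI1640 with 5% fetal bovine serum, trypsinized and counted by hemacytometer, seeded in 96-well plates and allowed 24 h before serial compound dilutions were added. After 48 h exposure, cells were fixed with trichloroacetic acid and stained with sulforhodamine B, and optical density was read. GI50 was taken as the concentration halving net protein increase.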

SF-268 = experiment: Cytotoxicity against human SF268 cells after 48 hrs by SRB assay; details: SF-268, 48 h; in short: as §1
P388 = experiment: Cytotoxicity against mouse P388 cells after 48 hrs; details: P388, 48 h, read-out: ED50 (the source's name)
In short: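 Murine P388 leukemia cells, counted by Coulter counter, were grown 24 h in Fisher medium with 10% horse serum, then exposed 48 h to serial compound dilutions. Cell numbers were determined with a Coulter particle counter, and ED50 was calculated for growth inhibition.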

[1] = Cytotoxicity against human KM20L2 cells after 48 hrs by SRB assay; details: KM-20L2, 48 h; in short: as §1
NCI-H460 = experiment: Cytotoxicity against human NCI-H460 cells after 48 hrs by SRB assay; details: NCI-H460, 48 h; in short: as §1
[2] = Cytotoxicity against human BxPC3 cells after 48 hrs by SRB assay; details: BXPC-3, 48 h; in short: as §1
DU-145 = experiment: Cytotoxicity against human DU145 cells after 48 hrs by SRB assay; details: DU-145, 48 h; in short: as §1

Structure (SMILES)	GI50 (MCF7) [µg/mL]	GI50 (SF-268) [µg/mL]	EC50 (P388) [µg/mL]	GI50 [1] [µg/mL]	GI50 (NCI-H460) [µg/mL]	GI50 [2] [µg/mL]	GI50 (DU-145) [µg/mL]
C=C(C)[C@@H]1CC[C@]2(COC(C)=O)CC[C@]3(C)[C@H](CC[C@@H]4[C@@]5(C)CCC(=O)C(C)(C)[C@@H]5CC[C@]43C)[C@@H]12	8 (≈ 16.6 µM)	10.6 (≈ 22 µM)	0.12 (≈ 0.249 µM)	12.7 (≈ 26.3 µM)	5.2 (≈ 10.8 µM)	> 10	> 10
C=C(C)[C@@H]1CC[C@]2(COC(C)=O)CC[C@]3(C)[C@H](CC[C@@H]4[C@@]5(C)CC[C@H](O)C(C)(C)[C@@H]5CC[C@]43C)[C@@H]12	3 (≈ 6.19 µM)	4 (≈ 8.25 µM)	0.805 (≈ 1.66 µM)	5 (≈ 10.3 µM)	2.5 (≈ 5.16 µM)	4.1 (≈ 8.46 µM)	7.6 (≈ 15.7 µM)
CC1(C)CC[C@]23CC[C@]4(C)[C@H](CC[C@@H]5[C@@]6(C)CC(Br)C(=O)C(C)(C)[C@@H]6CC[C@]54C)[C@H]2[C@H]1OC3 (some centres undefined)	5 (≈ 9.62 µM)	3.4 (≈ 6.54 µM)		2.7 (≈ 5.2 µM)	2.9 (≈ 5.58 µM)	3.1 (≈ 5.97 µM)	6.7 (≈ 12.9 µM)
CC1(C)CC[C@]23CC[C@]4(C)[C@H](CC[C@@H]5[C@@]6(C)C=C(O)C(=O)C(C)(C)[C@@H]6CC[C@]54C)[C@H]2[C@H]1OC3	7.1 (≈ 15.6 µM)	> 10		8 (≈ 17.6 µM)	8.8 (≈ 19.4 µM)	> 10	9.3 (≈ 20.5 µM)
C=C(C)[C@@H]1CC[C@]2(COC(C)=O)CC[C@]3(C)[C@H](CC[C@@H]4[C@@]5(C)C[C@@H](Br)C(=O)C(C)(C)[C@@H]5CC[C@]43C)[C@@H]12	4.1 (≈ 7.3 µM)	10.1 (≈ 18 µM)	0.725 (≈ 1.29 µM)	9.6 (≈ 17.1 µM)	12.8 (≈ 22.8 µM)	3.1 (≈ 5.52 µM)	9 (≈ 16 µM)
C=C(C)[C@@H]1CC[C@]2(COC(C)=O)CC[C@]3(C)[C@H](CC[C@@H]4[C@@]5(C)C[C@H](Br)C(=O)C(C)(C)[C@@H]5CC[C@]43C)[C@@H]12	3.2 (≈ 5.7 µM)	3.4 (≈ 6.05 µM)	> 10	4.4 (≈ 7.83 µM)	2.8 (≈ 4.99 µM)	3.4 (≈ 6.05 µM)	6.1 (≈ 10.9 µM)
C=C(C)[C@@H]1CC[C@]2(COC(C)=O)CC[C@]3(C)[C@H](CC[C@@H]4[C@@]5(C)CC(Br)(Br)C(=O)C(C)(C)[C@@H]5CC[C@]43C)[C@@H]12	2.5 (≈ 3.9 µM)	4.4 (≈ 6.87 µM)	0.391 (≈ 0.61 µM)	4.2 (≈ 6.56 µM)	4.4 (≈ 6.87 µM)	1 (≈ 1.56 µM)	3.8 (≈ 5.93 µM)
C=C(C)[C@@H]1CC[C@]2(COC(C)=O)CC[C@]3(C)[C@H](CC[C@@H]4[C@@]5(C)CC(N=[N+]=[N-])C(=O)C(C)(C)[C@@H]5CC[C@]43C)[C@@H]12 (some centres undefined)	5 (≈ 9.55 µM)	> 10	> 10	4.2 (≈ 8.02 µM)	4.4 (≈ 8.4 µM)	6.6 (≈ 12.6 µM)	5.7 (≈ 10.9 µM)
C=C(C)[C@@H]1CC[C@]2(COC(C)=O)CC[C@]3(C)[C@H](CC[C@@H]4[C@@]5(C)C=C(N)C(=O)C(C)(C)[C@@H]5CC[C@]43C)[C@@H]12	> 10	> 10	> 10	> 10	> 10	7.9 (≈ 15.9 µM)	> 10
C=C(C)[C@@H]1CC[C@]2(COC(C)=O)CC[C@]3(C)[C@H](CC[C@@H]4[C@@]5(C)C=C(NC6=C[C@]7(C)[C@H]8CC[C@@H]9[C@H]%10[C@H](C(=C)C)CC[C@]%10(COC(C)=O)CC[C@@]9(C)[C@]8(C)CC[C@H]7C(C)(C)C6=O)C(=O)C(C)(C)[C@@H]5CC[C@]43C)[C@@H]12	> 10	> 10	> 10	> 10	> 10	> 10	> 10
C=C(C)[C@@H]1CC[C@]2(COC(C)=O)CC[C@]3(C)[C@H](CC[C@@H]4[C@@]5(C)CC(=O)C(O)C(C)(C)[C@@H]5CC[C@]43C)[C@@H]12 (some centres undefined)	5.8 (≈ 11.6 µM)	6.1 (≈ 12.2 µM)	> 10	5.9 (≈ 11.8 µM)	8 (≈ 16 µM)	9.1 (≈ 18.2 µM)	> 10
C=C(C)[C@@H]1CC[C@]2(COC(C)=O)CC[C@]3(C)[C@H](CC[C@@H]4[C@@]5(C)CC6=NC(C)(C)N=C6C(C)(C)[C@@H]5CC[C@]43C)[C@@H]12	11.2 (≈ 20.9 µM)	> 10		> 10	> 10	14.5 (≈ 27.1 µM)	> 10
C=C(C)[C@@H]1CC[C@]2(CO)CC[C@]3(C)[C@H](CC[C@@H]4[C@@]5(C)CC6=NC(C)(C)N=C6C(C)(C)[C@@H]5CC[C@]43C)[C@@H]12	2 (≈ 4.06 µM)	6.9 (≈ 14 µM)		4.9 (≈ 9.94 µM)	2.8 (≈ 5.68 µM)	1.9 (≈ 3.86 µM)	5.8 (≈ 11.8 µM)
CC1(C)CC[C@]23CC[C@]4(C)[C@H](CC[C@@H]5[C@@]6(C)CCC(=O)C(C)(C)[C@@H]6CC[C@]54C)[C@H]2[C@H]1OC3	> 10	> 10		> 10	> 10	> 10	> 10
CC1(C)CC[C@]23CC[C@]4(C)[C@H](CC[C@@H]5[C@@]6(C)CC(N=[N+]=[N-])C(=O)C(C)(C)[C@@H]6CC[C@]54C)[C@H]2[C@H]1OC3 (some centres undefined)	4.7 (≈ 9.76 µM)	8.7 (≈ 18.1 µM)		7.9 (≈ 16.4 µM)	3.8 (≈ 7.89 µM)	3.1 (≈ 6.44 µM)	4.5 (≈ 9.34 µM)
CC1(C)CC[C@]23CC[C@]4(C)[C@H](CC[C@@H]5[C@@]6(C)C=C(N)C(=O)C(C)(C)[C@@H]6CC[C@]54C)[C@H]2[C@H]1OC3	11.2 (≈ 24.7 µM)	> 10		> 10	> 10	10.8 (≈ 23.8 µM)	> 10
CC1(C)CC[C@]23CC[C@]4(C)[C@H](CC[C@@H]5[C@@]6(C)C=C(NC7=C[C@]8(C)[C@H]9CC[C@@H]%10[C@H]%11[C@H]%12OC[C@@]%11(CCC%12(C)C)CC[C@@]%10(C)[C@]9(C)CC[C@H]8C(C)(C)C7=O)C(=O)C(C)(C)[C@@H]6CC[C@]54C)[C@H]2[C@H]1OC3	> 10	> 10		> 10	> 10	> 10	> 10
C=C(C)[C@@H]1CC[C@]2(C(=O)OC)CC[C@]3(C)[C@H](CC[C@@H]4[C@@]5(C)CC(=O)CC(C)(C)[C@@H]5CC[C@]43C)[C@@H]12	11.6 (≈ 24.7 µM)	> 10	> 10	> 10	13.1 (≈ 27.9 µM)	8.2 (≈ 17.5 µM)	> 10
C=C(C)[C@@H]1CC[C@]2(C(=O)OC)CC[C@]3(C)[C@H](CC[C@@H]4[C@@]5(C)C=C(N6CCOCC6)C(=O)C(C)(C)[C@@H]5CC[C@]43C)[C@@H]12	6.1 (≈ 11.1 µM)	> 10		> 10	4.4 (≈ 7.97 µM)	3.9 (≈ 7.07 µM)	> 10
C=C(C)[C@@H]1CC[C@]2(COC(C)=O)CC[C@]3(C)[C@H](CC[C@@H]4[C@@]5(C)CC[C@H](OC(C)=O)C(C)(C)[C@@H]5CC[C@]43C)[C@@H]12 [BETULIN DIACETATE]	> 10	> 10	0.806	> 10	> 10	> 10	> 10
C=C(C)[C@@H]1CC[C@]2(CO)CC[C@]3(C)[C@H](CC[C@@H]4[C@@]5(C)CC[C@H](O)C(C)(C)[C@@H]5CC[C@]43C)[C@@H]12 [BETULIN]	> 10	> 10		> 10	7.4 (≈ 16.7 µM)	9.3 (≈ 21 µM)	> 10
C=C(C)[C@@H]1CC[C@]2(C(=O)OC)CC[C@]3(C)[C@H](CC[C@@H]4[C@@]5(C)CCC(=O)C(C)(C)[C@@H]5CC[C@]43C)[C@@H]12 [METHYL BETULONATE]	2.7 (≈ 5.76 µM)	2.7 (≈ 5.76 µM)	> 10	2.2 (≈ 4.69 µM)	2.3 (≈ 4.91 µM)	2.4 (≈ 5.12 µM)	2.3 (≈ 4.91 µM)
